Several values for one entry are separate records, joined by “and”; a condition that tells them apart may be missing. Equal values may be shown once.
Experiments:
[1] = test system: Human immunodeficiency virus 1; assay: Antiviral activity against HIV1 virus-like particles harboring wild type reverse transcriptase infected in human U2OS cells after 24 hrs by Renilla luciferase assay; assay type: functional, organism-based
Outline: (§1)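 U2OS cells seeded 5 × 10^4 per well, infected next day with HIV-1 VLPs carrying wt or mutant RT at MOI 0.01 with polybrene 6 μg/mL plus compound; 1 h at 37 °C, washed, compound-containing media 24 h, then compound-free media 24 h. Lysate Gluc activity (Renilla luciferase reagent) normalised to protein.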

[2] = Cytotoxicity against human U2OS cells assessed as reduction of cell viability after 48 hrs; assay type: cell-based
Outline: (§2)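 Impedance-based real-time viability: U2OS (3.5 × 10^3) or TZM-bl (8.5 × 10^3) cells seeded on electrode plates, compounds in DMSO added 24 h later (final DMSO 0.5%), cell index recorded over a further 48 h. CC50 = concentration lowering cell index by 50% relative to DMSO-only cells.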

[3] = (§3) Cytotoxicity against human U2OS cells assessed as cell viability at 50 uM after 48 hrs relative to control; assay type: cell-based; details: U2OS cells, read-out: Activity
Outline: (§4)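 U2OS cells seeded at 3.5 × 10^3 on electrode plates; after 24 h compound added at a single concentration (final DMSO 0.5%) and impedance cell index followed for 48 h. Graded against DMSO-treated cells: >50% reduction toxic, 20-50% moderately toxic, ≤20% non-toxic.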

[4] = target: Human immunodeficiency virus type 1 reverse transcriptase (Human immunodeficiency virus 1) (UniProt Q72547); assay: Inhibition of recombinant HIV1 reverse transcriptase using 234-nt long RNA/18-mer DNA oligonucleotide as template/primer assessed as remaining activity at 50 uM preincubated for 15 mins followed by incubation with template/primer for 40 mins by liquid scintillation counting in presence of alpha[P33]-dCTP relative to control
[5] = target: Human immunodeficiency virus type 1 reverse transcriptase (Human immunodeficiency virus 1) (UniProt Q72547); assay: Inhibition of recombinant HIV1 reverse transcriptase using 234-nt long RNA/18-mer DNA oligonucleotide as template/primer assessed as remaining activity at 200 uM preincubated for 15 mins followed by incubation with template/primer for 40 mins by liquid scintillation counting in presence of alpha[P33]-dCTP relative to control
[6] = test system: Human immunodeficiency virus 1; assay: Antiviral activity against HIV1 virus-like particles harboring wild type reverse transcriptase infected in human U2OS cells assessed as remaining viral activity at 50 uM after 24 hrs by Renilla luciferase assay relative to control; assay type: functional; outline: as §1
[7] = target: Human immunodeficiency virus type 1 reverse transcriptase (Human immunodeficiency virus 1, UniProt Q72547); assay: Inhibition of HIV1 reverse transcriptase using 234-nt long RNA/18-mer DNA oligonucleotide as template/primer preincubated for 15 mins followed by incubation with template/primer for 40 mins by liquid scintillation counting in presence of alpha[P33]-dCTP; details: read-out: IC50
[8] = (§5) Cytotoxicity against human U2OS cells assessed as cell viability at 5 uM after 48 hrs relative to control; assay type: cell-based; details: U2OS cells, read-out: Activity; outline: as §4
[9] = test system: Human immunodeficiency virus 1; assay: Antiviral activity against HIV1 virus-like particles harboring wild type reverse transcriptase infected in human U2OS cells assessed as remaining viral activity at 5 uM after 24 hrs by Renilla luciferase assay relative to control; assay type: functional; outline: as §1
U2OS [10] = assay: as §5; assay type: cell-based; details: u2os, 48 h, 5 µM; outline: as §4
U2OS [11] = assay: as §3; assay type: cell-based; details: u2os, 48 h, 50 µM; outline: as §4
[12] = Cytotoxicity against human TZM-bl cells assessed as reduction of cell viability after 48 hrs; assay type: cell-based; outline: as §2
[13] = test system: Human immunodeficiency virus 1; assay: Antiviral activity against HIV1 virion infected in human TZM-bl cells after 48 hrs by firefly luciferase assay; assay type: functional, organism-based; details: Human immunodeficiency virus 1, TZM-bl, 48 h; read-out: IC50
Outline: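 TZM-bl cells (LTR-driven firefly luciferase), 5 × 10^4 per well, infected next day with ACH-2-derived HIV-1 stock (PMA-induced; 30 ng p24 per well) plus compound for 2 h at 37 °C; medium then replaced with compound-containing medium for 48 h.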

[14] = Human immunodeficiency virus 1, U2OS, 24 h, read-out: IC50

Row | SMILES | IC50 [1, 14] [µM] | CC50 at 48 h [2] [µM] | viability at 48 h, 50 µM [3] [%] | Activity [4] | Activity [5] | Activity [6] [%] | IC50 [7] [µM] | viability at 48 h, 5 µM [8] [%] | Activity [9] | Activity (U2OS [10]) | Activity (U2OS [11]) | IC50 ([1]; u2os) | CC50 at 48 h [12] [µM] | IC50 [13] [nM] | IC50 ([1]; u2os, read-out: IC50) [µM]
1 | Cc1ccccc1Nc1nc(Cn2ccc(C(F)(F)F)cc2=O)nc(=N)[nH]1 | > 50 | > 50 | 105 | 88% | 89% | 101 | > 200 |  |  |  |  |  |  |  | 
2 | COc1ccc(Nc2nc(Nc3ccc(OC)cc3)nc(NC3CCCC3)n2)cc1 | > 5 | > 50 | 67 | 94% | 98% | 30 | > 200 | 87 | 94% |  |  |  |  |  | 
3 | Cc1ccc2[nH]c(=O)c(CN(CCCO)C(=S)NC[C@@H]3CCCO3)cc2c1 | > 50 | > 50 | 108 | 98% | 108% | 68 | > 200 |  |  |  |  |  |  |  | 
4 | Cc1ccc(Nc2nc(NCC3CCCO3)nc(Nc3ccc(C)cc3)n2)cc1 (stereo in doubt; 8(n.p)) [listing 1 of 2 here] |  |  |  | 59% | 53% |  |  |  |  |  |  |  |  |  | 
5 | Cc1ccccc1Nc1nc(N)nc(CN(C)Cc2ccc(F)cc2)n1 | > 50 | > 50 | 84 | 103% | 89% | 53 | > 200 | 96 | 151% |  |  |  |  |  | 
6 | c1coc(CNc2nc(NCc3ccco3)c3nc(NCc4ccco4)[nH]c3n2)c1 | > 50 | > 50 | 116 | 92% | 102% | 104 | > 200 |  |  |  |  |  |  |  | 
7 | Cc1ccc(Nc2nc(COc3ccc(Cl)cc3)nc(=N)[nH]2)cc1 | > 50 | > 50 | 76 | 79% | 86% | 82 | > 200 | 93 | 125% |  |  |  |  |  | 
8 | CNc1nc(Nc2ccc(C)cc2)nc(Nc2ccc(C)cc2)n1 | > 5 | > 5 | 46 | 85% and 86% | 79% and 82% |  | > 200 | 96 | 84% and 80% | 91% | 40% |  |  |  | 
9 | Cc1ccc(Nc2nc(NCC3CCCO3)nc(NCC3CCCO3)n2)cc1 (stereo not drawn) |  | > 50 |  |  |  |  |  |  |  |  |  | Not Active | > 50 |  | 
10 | Cc1ccnc2c1NC(=O)c1cccnc1N2C1CC1 [NEVIRAPINE] |  | > 100 |  | 13.7% | 9% |  |  |  | 0.5% | Non-toxic | Non-toxic |  | > 100 | 26 | 
11 | O=C1NC(=S)N(CCC2=CCCCC2)C(=O)/C1=C\NCCO | > 50 | > 50 | 98 | 92% | 78% | 54 | > 200 |  |  |  |  |  |  |  | 
12 | Cc1c(CCC(=O)NCC(=O)NCC(=O)O)c(=O)oc2c(C)c(O)ccc12 | > 50 | > 50 | 99 | 92% | 93% | 94 | > 200 |  |  |  |  |  |  |  | 
13 | Nc1c(NCCO)cc(Nc2ccccc2)c2c1C(=O)c1ccccc1C2=O | > 5 | > 5 | 42 | 90% | 66% |  | > 200 | 99 | 111% |  |  |  |  |  | 
14 | Cc1ccc(Nc2nc(NCC3CCCO3)nc(Nc3ccc(C)cc3)n2)cc1 (single isomer, unassigned; isomer 1) |  |  |  |  |  |  |  |  |  |  |  |  |  |  | 18.2
15 | Cc1ccc(Nc2nc(N)nc(COC(=O)c3cnc4ccccc4n3)n2)cc1 | > 50 | > 50 | 103 | 82% | 54% | 75 | > 200 |  |  |  |  |  |  |  | 
16 | CCOC(=O)c1[nH]c2ccc(F)cc2c1NC(=O)NC1CCCCC1 | > 50 | > 50 | 103 | 81% | 42% | 84 | > 50 |  |  |  |  |  |  |  | 
17 | CCCn1c(NCCN(CC)CC)nc2c1c(=O)[nH]c(=O)n2C | > 50 | > 50 | 101 | 89% | 103% | 128 | > 200 |  |  |  |  |  |  |  | 
18 | Cc1ccc(Nc2nc(Nc3ccc(C)cc3)nc(Nc3ccc(C)cc3)n2)cc1 |  | > 50 |  |  |  |  |  |  |  |  |  | Not Active | > 50 |  | 
19 | Nc1nc(COC(=O)c2c[nH]c3ccccc23)nc(Cc2ccc(F)cc2)n1 | > 50 | > 50 | 101 | 86% | 87% | 118 | > 200 |  |  |  |  |  |  |  | 
20 | Cc1ccc(Nc2nc(NCC3CCCO3)nc(Nc3ccc(C)cc3)n2)cc1 (single isomer, unassigned; isomer 2) |  |  |  |  |  |  |  |  |  |  |  |  | > 50 |  | 32
21 | Cc1ccc(Nc2nc(NCC3CCCO3)nc(Nc3ccc(C)cc3)n2)cc1 (stereo in doubt; 8(n.p)) [listing 2 of 2 here] |  |  | 66 |  |  | 5.2 | 106 | 90 | 20% |  |  |  |  |  | 0.33

Source: ChEMBL document CHEMBL3784952, “Design, discovery, modelling, synthesis, and biological evaluation of novel and small, low toxicity s-triazine derivatives as HIV-1 non-nucleoside reverse transcriptase inhibitors” (Bioorg Med Chem, 2016)
